Assay results reported in paper PMC5795597 (Journal of medicinal chemistry, 2017).

Legend:
[1] = In vitro plasma stability / metabolite identification; assay type: in vitro ADME; conditions: 10 μM, 37 °C, 60 min incubation
Summary of the method: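 Mouse plasma was spiked at 10 μM and shaken at 37 °C. Triplicate aliquots at 0 and 60 min were quenched with 2 volumes of ice-cold acetonitrile containing 5 μM losartan, then centrifuged at 12000g for 10 min. Supernatant was diluted 1:1 with water. Parent loss and metabolites were tracked by C18 LC–ESI-TOF MS.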

[2] = cited from earlier work
[3] = Plasma levels of 1 after single oral dose in mice; assay type: in vivo, mouse; conditions: dose equivalent of 10 mg/kg of 1, plasma 30 min after administration
Summary of the method: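 Male CD-1 mice (25–30 g) got a single oral dose of 10 mg/kg parent equivalent in 50 mM HEPES-buffered saline, pH 7.4, made the same day. At 30 min, mice were killed with pentobarbital and blood taken by cardiac puncture into heparin. Plasma (200g, 15 min; stored −80 °C) was assayed by C18 LC-MS/MS, parent transition 279.986 > 203.066/247.173, losartan internal standard. Mean ± SEM, n = 3.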

[4] = system: rat chronic constriction injury model of neuropathic pain; assay: Chronic constrictive injury; assay type: in vivo; conditions: rat CCI
Summary of the method: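 Male Sprague–Dawley rats (200–250 g, n = 10–15/group) received four loose chromic gut ligatures, 1 mm apart, on the sciatic nerve. From day 10 post-surgery, hind-paw withdrawal latency to a plantar thermal stimulus was read to 0.1 s (normal response within 15 s). Difference score: nonligated minus ligated. Sessions twice weekly, 3 days apart. Daily oral gavage, 1 h pre-test. Gabapentin 50/100 mg/kg po as control. Student's t-test.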

rhGCPII = rhGCPII (Homo sapiens, UniProt Q04609); assay: GCPII radioenzymatic inhibition assay with 3H-NAAG; assay type: biochemical; conditions: relative to compound 1
Chain of rhGCPII (Q04609 whole entry): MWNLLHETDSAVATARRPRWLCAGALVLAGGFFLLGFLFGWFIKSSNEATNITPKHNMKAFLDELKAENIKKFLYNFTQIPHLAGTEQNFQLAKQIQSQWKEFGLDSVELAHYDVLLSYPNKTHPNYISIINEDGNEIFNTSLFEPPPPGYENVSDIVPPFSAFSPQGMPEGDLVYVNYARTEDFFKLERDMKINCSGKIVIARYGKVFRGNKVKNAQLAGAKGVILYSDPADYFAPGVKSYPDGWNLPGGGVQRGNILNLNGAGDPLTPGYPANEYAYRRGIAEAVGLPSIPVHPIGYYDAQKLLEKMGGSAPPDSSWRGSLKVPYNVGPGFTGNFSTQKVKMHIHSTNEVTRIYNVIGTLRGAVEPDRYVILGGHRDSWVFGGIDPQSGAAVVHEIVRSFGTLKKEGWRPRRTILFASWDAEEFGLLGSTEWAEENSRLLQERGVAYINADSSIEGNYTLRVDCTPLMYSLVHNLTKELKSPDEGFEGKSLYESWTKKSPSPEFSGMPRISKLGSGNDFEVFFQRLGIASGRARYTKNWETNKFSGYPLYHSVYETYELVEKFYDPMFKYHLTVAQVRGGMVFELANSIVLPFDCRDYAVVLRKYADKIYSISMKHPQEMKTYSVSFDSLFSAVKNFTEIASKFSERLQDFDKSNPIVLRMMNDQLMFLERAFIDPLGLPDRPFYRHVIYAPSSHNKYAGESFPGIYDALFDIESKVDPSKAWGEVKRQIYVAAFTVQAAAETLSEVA
Summary of the method: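 Recombinant human GCPII was started with a mix of 0.31 μM NAAG plus 15 nM 3H-NAAG (concentrations in the added mix). After 20 min, the reaction was stopped with 200 mM potassium phosphate, 50 mM EDTA and 2 mM β-mercaptoethanol, pH 7.4. Released glutamate was isolated by ion exchange and counted by scintillation. IC50 was fitted from inhibition curves.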

[5] = Stability under GCPII enzyme assay conditions; assay type: physicochemical; conditions: 30 m in aqueous buffer; pH 8.0

| Structure (SMILES) | stability / bioconversion in mouse plasma (in words) [1] | plasma levels of 1 following oral administration of prodrug (in words) [3] | further results |
| --- | --- | --- | --- |
| O=C(CCC(Cc1ccc(C(=O)O)cc1)C(=O)O)NO (stereo not drawn) [Compound 1, 4-Carboxy-α-[3-(hydroxyamino)-3-oxopropyl]-benzenepropanoic acid] | completely stable | – | distribution to sciatic nerves (in words) [2]: good distribution to sciatic nerves |
| CC(=O)ONC(=O)CCC(Cc1ccc(C(=O)O)cc1)C(=O)O (stereo not shown) [Compound 7, 4-(5-(Acetoxyamino)-2-carboxy-5-oxopentyl)benzoic Acid] | – | equal or higher | – |
| CC(=O)Oc1ccc(CONC(=O)CCC(Cc2ccc(C(=O)O)cc2)C(=O)O)cc1 (stereo not shown) [Compound 12, 4-(5-(((4-Acetoxybenzyl)oxy)amino)-2-carboxy-5-oxopentyl)-benzoic Acid] | complete conversion of prodrug 12 to 1 | equal or higher | effect on absolute latency of the sham operated side ([4]; 4.6 mg/kg/day po): no significant effect; first day of significantly reduced thermal hyperalgesia ([4]; 12 at 4.6 mg/kg/day po (3 mg/kg equivalent of 1)): 4 days |
| Cc1oc(=O)oc1CONC(=O)CCC(Cc1ccc(C(=O)O)cc1)C(=O)O (stereo not shown) [Compound 17, 4-(2-Carboxy-5-(((5-methyl-2-oxo-1,3-dioxol-4-yl)methoxy)-amino)-5-oxopentyl)benzoic Acid] | – | equal or higher | fold less potency compared to 1 (GCPII inhibition) (rhGCPII): 12 fold; stability under GCPII enzyme assay conditions (in words) [5]: partial hydrolysis to 1 |
| CCOC(=O)c1ccc(CC(CCC(=O)NOCc2ccc(OC(C)=O)cc2)C(=O)O)cc1 (stereo not shown) [Compound 23, 5-(((4-Acetoxybenzyl)oxy)amino)-2-(4-(ethoxycarbonyl)benzyl)-5-oxopentanoic Acid] | not converted into 1 | – | – |
| CC(=O)Oc1ccc(CONC(=O)CCC(Cc2ccc(C(=O)OCOC(=O)OC(C)C)cc2)C(=O)O)cc1 (stereo not shown) [Compound 30, 5-(((4-Acetoxybenzyl)oxy)amino)-2-(4-((((isopropoxycarbonyl)-oxy)methoxy)carbonyl)benzyl)-5-oxopentanoic Acid] | completely hydrolyzed | – | – |
| NCC1(CC(=O)O)CCCCC1 [gabapentin, reference compound] | – | – | reversal of allodynia (positive control) ([4]; 100 mg/kg po daily, maintained throughout the dosing period): significantly reversed allodynia |
